# Assay results: ChEMBL document CHEMBL1126988, “Quinolone antibacterials containing the new 7-[3-(1-aminoethyl)-1- pyrrolidinyl] side chain: the effects of the 1-aminoethyl moiety and its stereochemical configurations on potency and in vivo efficacy” (J Med Chem, 1993)
# What was measured:
# Assay type in all cases: functional
# Klebsiella pneumoniae = test: Minimum inhibitory concentration was evaluated in vitro against Klebsiella pneumoniae MGH2; settings: Klebsiella pneumoniae; read-out: MIC
# Summary of the method: (§1)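 Standard microtitration broth assay against a panel of 10 Gram-positive and Gram-negative organisms. MIC read in µg/mL and averaged over multiple experiments.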
# Streptococcus pyogenes [1] = test: Compounds were evaluated in vivo for antibacterial activity for mouse protection against Streptococcus pyogenes C 203 after oral administration; settings: Streptococcus pyogenes, C 203, po; read-out: PD50
# Escherichia coli [2] = test: Antibacterial activity in vitro against Escherichia coli Vogel; settings: Escherichia coli; read-out: MIC; summary of the method: as §1
# Escherichia coli [3] = test: Antibacterial activity against Escherichia coli Vogel after oral administration in mouse; settings: Escherichia coli, po; read-out: PD50
# Staphylococcus aureus [4] = test: Minimum inhibitory concentration was evaluated in vitro against Staphylococcus aureus UC 76; summary of the method: as §1
# Pseudomonas aeruginosa = test: Minimum inhibitory concentration was evaluated in vitro against Pseudomonas aeruginosa UI-18; settings: Pseudomonas aeruginosa; read-out: MIC; summary of the method: as §1
# Enterobacter cloacae = test: Minimum inhibitory concentration in vitro against Enterobacter cloacae MA 2646; settings: Enterobacter cloacae; read-out: MIC
# Enterococcus faecalis = test: Minimum inhibitory concentration was evaluated in vitro against Enterococcus faecalis MGH-2; summary of the method: as §1
# Streptococcus pneumoniae = test: Minimum inhibitory concentration was evaluated in vitro against Streptococcus pneumoniae SV-1; summary of the method: as §1
# Providencia rettgeri = test: Minimum inhibitory concentration was evaluated in vitro against Providencia rettgeri M1771; settings: Providencia rettgeri; read-out: MIC; summary of the method: as §1
# Streptococcus pyogenes [5] = test: Antibacterial activity measured as mouse protection against Streptococcus pyogenes C 203 after subcutaneous administration; settings: Streptococcus pyogenes, C 203, sc; read-out: PD50
# Escherichia coli [6] = test: Antibacterial activity against Escherichia coli Vogel after subcutaneous administration in mouse; settings: Escherichia coli, sc; read-out: PD50
# Streptococcus pyogenes [7] = test: Minimum inhibitory concentration was evaluated in vitro against Streptococcus pyogenes C 203; summary of the method: as §1
# Staphylococcus aureus [8] = test: Minimum inhibitory concentration was evaluated in vitro against Staphylococcus aureus H 228; summary of the method: as §1
# [9] = Staphylococcus aureus, read-out: MIC
# [10] = Enterococcus faecalis, read-out: MIC
# [11] = Streptococcus pneumoniae, read-out: MIC
# [12] = Streptococcus pyogenes, read-out: MIC
SMILES,MIC (Klebsiella pneumoniae) [µg/mL],ED50 (Streptococcus pyogenes [1]) [mg/kg],MIC (Escherichia coli [2]) [µg/mL],ED50 (Escherichia coli [3]) [mg/kg],MIC (Staphylococcus aureus [4]; [9]) [µg/mL],MIC (Pseudomonas aeruginosa) [µg/mL],MIC (Enterobacter cloacae) [µg/mL],MIC (Enterococcus faecalis; [10]) [µg/mL],MIC (Streptococcus pneumoniae; [11]) [µg/mL],MIC (Providencia rettgeri) [µg/mL],ED50 (Streptococcus pyogenes [5]) [mg/kg],ED50 (Escherichia coli [6]) [mg/kg],MIC (Streptococcus pyogenes [7]; [12]) [µg/mL],MIC (Staphylococcus aureus [8]; [9]) [µg/mL],MIC (Staphylococcus aureus [4]) [µg/mL],MIC (Enterococcus faecalis) [µg/mL],MIC (Streptococcus pneumoniae) [µg/mL],MIC (Streptococcus pyogenes [7]) [µg/mL],MIC (Staphylococcus aureus [8]) [µg/mL]
CCn1cc(C(=O)O)c(=O)c2cc(F)c(N3CCC(N)C3)c(OC)c21 (stereo unspecified),0.2,74,0.2,13,0.05,0.8,0.2,0.4,0.4,0.4,25,7,0.2,0.2,,,,,
CCNCC1CCN(c2nc3c(cc2F)c(=O)c(C(=O)O)cn3C2CC2)C1 (stereo unspecified),0.2,17,0.1,7,0.05,0.8,0.2,0.1,0.1,0.8,8,1,0.2,0.1,,,,,
CCN[C@H](C)[C@H]1CCN(c2cc3c(cc2F)c(=O)c(C(=O)O)cn3C2CC2)C1 (mixture of isomers; form 2),0.4,8,0.2,13,,6.3,0.2,,,0.8,1,2,,,0.025,0.1,0.05,0.05,0.1
CN[C@H](C)[C@@H]1CCN(c2c(F)cc3c(=O)c(C(=O)O)cn(C4CC4)c3c2OC)C1,0.2,4,0.1,12,0.013,3.1,0.1,0.05,0.013,0.4,1,3,0.025,0.05,,,,,
CCn1cc(C(=O)O)c(=O)c2cc(F)c(N3CCC(N)C3)c(F)c21 (stereo unspecified),0.1,21,0.05,3,0.05,0.2,,,,0.1,7,1,,0.2,,,,,
NC1CCN(c2c(F)cc3c(=O)c(C(=O)O)cn(C4CC4)c3c2F)C1 (stereo unspecified),,8,,1,,0.1,0.025,0.05,,0.05,2,,,,,,,,
CNCC1CCN(c2cc3c(cc2F)c(=O)c(C(=O)O)cn3C2CC2)C1 (stereo unspecified),0.2,> 50,0.1,35,0.025,0.8,0.2,0.1,0.05,0.4,5,2,0.05,0.2,,,,,
CCNCC1CCN(c2cc3c(cc2F)c(=O)c(C(=O)O)cn3C2CC2)C1 (stereo unspecified),,,,,0.013,,,,,,5,3,,,,,,,
CCN[C@H](C)[C@H]1CCN(c2nc3c(cc2F)c(=O)c(C(=O)O)cn3-c2ccc(F)cc2F)C1 (racemic),0.8,2,0.4,25,0.013,3.1,0.8,0.2,0.1,1.6,2,13,0.1,0.05,,,,,
CNCC1CCN(c2nc3c(cc2F)c(=O)c(C(=O)O)cn3C2CC2)C1 (stereo unspecified),0.2,21,0.1,3,0.025,0.8,0.2,0.2,0.025,0.4,7,1,0.05,0.2,,,,,
NCC1CCN(c2c(F)c(N)c3c(=O)c(C(=O)O)cn(C4CC4)c3c2F)C1 (stereo unspecified),0.025,11,0.013,12,0.003,0.1,0.025,0.013,0.003,0.05,0.6,1,0.003,0.006,,,,,
CCn1cc(C(=O)O)c(=O)c2cc(F)c(N3CCC(CN)C3)c(F)c21 (stereo unspecified),0.4,100,0.1,90,0.1,0.4,0.2,0.1,0.1,0.4,5,1,0.05,0.1,,,,,
